Reference: ChEMBL document CHEMBL2429791, “Preparation of asymmetric urea derivatives that target prostate-specific membrane antigen for SPECT imaging” (J Med Chem, 2013)

Columns and labels:
Format in all cases: ADME, organism-based
Kidney [1] = test: Drug excretion in C.B.-17/Icr […] Jcl mouse kidney xenografted with human LNCAP and PC3 cells at 25.9 MBq, iv; conditions: in vivo
Liver [2] = test: Drug excretion in C.B.-17/Icr […] Jcl mouse liver xenografted with human LNCAP and PC3 cells at 25.9 MBq, iv; conditions: in vivo
LNCaP = test: Biodistribution in LNCAP cells in C.B.-17/Icr +/+ Jcl mouse xenografted with human LNCAP and PC3 cells at 25.9 MBq, iv after 30 mins in presence of 2-PMPA; conditions: in vivo, 0.5 h
Summary of the method: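 Blocking study: ¹²⁵I-labelled tracer coinjected iv by tail vein with 2-PMPA (50 mg/kg) in LNCaP/PC-3 xenograft-bearing mice (22–24 g). Mice decapitated 30 min after injection; tissues weighed and counted; uptake as %ID/g.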

Spleen [3] = test: Biodistribution in spleen of C.B.-17/Icr scid/scid Jcl mouse xenografted with human LNCAP and PC3 cells at 25.9 MBq, iv after 30 mins; conditions: in vivo, 0.5 h
[4] = Ratio of drug level in human LNCAP cells xenografted in C.B.-17/Icr +/+ Jcl mouse to blood of C.B.-17/Icr +/+ Jcl mouse xenografted with human LNCAP and PC3 cells at 25.9 MBq, iv after 6 hrs; conditions: LNCAP tumour xenograft relative to blood
Summary of the method: (§1)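 Tumor-to-blood and tumor-to-muscle ratios were calculated from %ID/g values in ¹²⁵I-tracer biodistribution in LNCaP/PC-3 xenografted mice. Tail-vein dosing, n=4 per time point, sacrifice at 2 min, 30 min, 1, 3 or 6 h.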

Blood [5] = test: Biodistribution in blood of C.B.-17/Icr +/+ Jcl mouse xenografted with human LNCAP and PC3 cells at 25.9 MBq, iv after 6 hrs; conditions: in vivo
Summary of the method: (§2)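 ¹²⁵I-labelled tracer given iv by tail vein to mice (22–24 g) bearing LNCaP (left shoulder) and PC-3 (right shoulder) xenografts of about 5–10 mm, grown from 1–5 × 10⁶ cells in 1:1 Matrigel. n=4 per time point; decapitated at 2 min, 30 min, 1, 3, 6 h. Tissues weighed and counted; uptake as %ID/g, mean ± SD.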

Nucleic Acid [6] = test: Ratio of drug level in human PC3 cells xenografted in C.B.-17/Icr +/+ Jcl mouse to muscle of C.B.-17/Icr +/+ Jcl mouse xenografted with human LNCAP and PC3 cells at 25.9 MBq, iv after 3 hrs; conditions: in vivo
Summary of the method: (§3)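 Mice (22–24 g) carried PC-3 (right shoulder) and LNCaP (left shoulder) tumors, raised by injecting 1–5 × 10⁶ cells in 1:1 PBS/Matrigel and used at about 5–10 mm diameter. [¹²⁵I]-tracer was given via the tail vein, n=4 per time point, and mice were decapitated at 2 min, 30 min, 1, 3 or 6 h. Tissues were weighed and γ-counted as %ID/g. Tumor/blood and tumor/muscle ratios were taken from %ID/g, mean ± SD.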

[7] = Ratio of drug level in human LNCAP cells xenografted in C.B.-17/Icr +/+ Jcl mouse to blood of C.B.-17/Icr +/+ Jcl mouse xenografted with human LNCAP and PC3 cells at 25.9 MBq, iv after 3 hrs; conditions: LNCAP tumour xenograft relative to blood; summary of the method: as §1
Liver [8] = test: Biodistribution in liver of C.B.-17/Icr […] Jcl mouse xenografted with human LNCAP and PC3 cells at 25.9 MBq, iv after 3 hrs; conditions: in vivo; summary of the method: as §2
Kidney [9] = test: Biodistribution in kidney of C.B.-17/Icr […] Jcl mouse xenografted with human LNCAP and PC3 cells at 25.9 MBq, iv after 3 hrs; conditions: in vivo; summary of the method: as §2
Blood [10] = test: Biodistribution in blood of C.B.-17/Icr +/+ Jcl mouse xenografted with human LNCAP and PC3 cells at 25.9 MBq, iv after 3 hrs; conditions: in vivo; summary of the method: as §2
Nucleic Acid [11] = test: Ratio of drug level in human LNCAP cells xenografted in C.B.-17/Icr +/+ Jcl mouse to muscle of C.B.-17/Icr +/+ Jcl mouse xenografted with human LNCAP and PC3 cells at 25.9 MBq, iv after 1 hr; conditions: in vivo; summary of the method: as §1
Stomach [12] = test: Biodistribution in stomach of C.B.-17/Icr +/+ Jcl mouse xenografted with human LNCAP and PC3 cells at 25.9 MBq, iv after 1 hr; conditions: in vivo
Summary of the method: (§4)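 Radioiodinated (¹²⁵I) tracer given by tail-vein injection to mice bearing LNCaP (left shoulder) and PC-3 (right shoulder) xenografts, 22–24 g, grown to about 5–10 mm. Groups of n=4 were decapitated at 2 min, 30 min, 1 h, 3 h or 6 h. Tissues were weighed and counted, and uptake was expressed as %ID/g (mean ± SD).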

Blood [13] = test: Biodistribution in blood of C.B.-17/Icr +/+ Jcl mouse xenografted with human LNCAP and PC3 cells at 25.9 MBq, iv after 1 hr; conditions: in vivo; summary of the method: as §2
[14] = Ratio of drug level in human PC3 cells xenografted in C.B.-17/Icr +/+ Jcl mouse to blood of C.B.-17/Icr +/+ Jcl mouse xenografted with human LNCAP and PC3 cells at 25.9 MBq, iv after 30 mins; conditions: PC3 tumour xenograft relative to blood; summary of the method: as §3
[15] = Ratio of drug level in human LNCAP cells xenografted in C.B.-17/Icr +/+ Jcl mouse to blood of C.B.-17/Icr +/+ Jcl mouse xenografted with human LNCAP and PC3 cells at 25.9 MBq, iv after 30 mins; conditions: LNCAP tumour xenograft relative to blood; summary of the method: as §1
Thyroid gland = test: Biodistribution in thyroid of C.B.-17/Icr +/+ Jcl mouse xenografted with human LNCAP and PC3 cells at 25.9 MBq, iv after 30 mins; conditions: in vivo, 0.5 h; summary of the method: as §4
Spleen [16] = test: Biodistribution in spleen of C.B.-17/Icr scid/scid Jcl mouse xenografted with human LNCAP and PC3 cells at 25.9 MBq, iv after 30 mins in presence of 2-PMPA; conditions: in vivo, 0.5 h
Summary of the method: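 Blocking study: the ¹²⁵I tracer was coinjected via the tail vein with 2-PMPA (50 mg/kg) into LNCaP/PC-3 tumor-bearing mice, 22–24 g. Mice were decapitated 30 min after injection. Tissues were weighed and counted, giving %ID/g.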

Heart = test: Biodistribution in heart of C.B.-17/Icr +/+ Jcl mouse xenografted with human LNCAP and PC3 cells at 25.9 MBq, iv after 30 mins; conditions: in vivo, 0.5 h; summary of the method: as §2
Kidney [17] = test: Biodistribution in kidney of C.B.-17/Icr +/+ Jcl mouse xenografted with human LNCAP and PC3 cells at 25.9 MBq, iv after 30 mins; conditions: in vivo, 0.5 h; summary of the method: as §2
Stomach [18] = test: Biodistribution in stomach of C.B.-17/Icr +/+ Jcl mouse xenografted with human LNCAP and PC3 cells at 25.9 MBq, iv after 30 mins; conditions: in vivo, 0.5 h; summary of the method: as §4
Blood [19] = test: Biodistribution in blood of C.B.-17/Icr +/+ Jcl mouse xenografted with human LNCAP and PC3 cells at 25.9 MBq, iv after 30 mins; conditions: in vivo, 0.5 h; summary of the method: as §2
[20] = Ratio of drug level in human PC3 cells xenografted in C.B.-17/Icr +/+ Jcl mouse to blood of C.B.-17/Icr +/+ Jcl mouse xenografted with human LNCAP and PC3 cells at 25.9 MBq, iv after 2 mins; conditions: PC3 tumour xenograft relative to blood; summary of the method: as §3
Intestine = test: Biodistribution in intestine of C.B.-17/Icr +/+ Jcl mouse xenografted with human LNCAP and PC3 cells at 25.9 MBq, iv after 2 mins; conditions: in vivo; summary of the method: as §2

O=C(O)CC[C@H](NC(=O)N[C@@H](CSC1CC(=O)N(CCCC[C@H](NC(=O)CNC(=O)c2cccc([125I])c2)C(=O)O)C1=O)C(=O)O)C(=O)O (some centres undefined)
Drug excretion (Kidney [1]): Active
Drug excretion (Liver [2]): Active
Drug uptake (LNCaP): Not Active
Drug uptake (Spleen [3]): Active
Kp at 6 h [4]: 13.3
Drug uptake (Blood [5]): 0.5 % ID/g
Ratio (Nucleic Acid [6]): 1.5
Kp at 3 h [7]: 13.8
Drug uptake (Liver [8]): 9 % ID/g
Drug uptake (Kidney [9]): 110 % ID/g
Drug uptake (Blood [10]): 0.7 % ID/g
Ratio (Nucleic Acid [11]): 15.5
Drug uptake (Stomach [12]): 1 %ID
Drug uptake (Blood [13]): 1 % ID/g
Kp at 0.5 h [14]: 0.7
Kp at 0.5 h [15]: 7.2
Drug uptake (Thyroid gland): 0 %ID
Drug uptake (Spleen [16]): Not Active
Drug uptake (Heart): 2.1 % ID/g
Drug uptake (Kidney [17]): 88.8 % ID/g
Drug uptake (Stomach [18]): 2.2 %ID
Drug uptake (Blood [19]): 1.3 % ID/g
Kp at 2 min [20]: 0.4
Drug uptake (Intestine): 3.6 % ID/g
